{"data": "Experimental data gathered from unrelated publications", "STK16": "Serine/threonine-protein kinase 16 (STK16, Homo sapiens, UniProt O75716)", "TAOK3": "Serine/threonine-protein kinase TAO3 (TAOK3, Homo sapiens, UniProt Q9H2K8)", "PPO3": "PPO3 (Agaricus bisporus, UniProt C7FF04)", "note": "Compare with care: the assays were run in different laboratories."}
{"Compound": "Cc1cc(F)cc2c(CCC(=O)N[C@@H]3C(=O)NC[C@H]3O)c(-c3ccc(F)cc3)[nH]c12", "target": "Adenosine receptor A2a (ADORA2A, Homo sapiens, UniProt P29274)", "assay": "cell-free assay", "conditions": "10 µM", "endpoint": "inhibition", "result": "15%"}
{"Compound": "C[C@]1(O)CCCN(c2nc(Nc3ccc(S(=O)(=O)N[C@H]4CC[C@H](CN5CCN(c6ccc(C7CCC(=O)NC7=O)cc6F)CC5)CC4)cc3F)ncc2C(F)(F)F)C1 (stereo partly shown)", "target": "STK16", "assay": "binding, competition with immobilised ligand", "conditions": "1 µM", "endpoint": "remaining binding", "result": "81%"}
{"Compound": "CCCCC(=O)Nc1ccc(-c2ccc3ncn(CCC)c(=O)c3c2)cn1", "target": "STK16", "assay": "binding, competition with immobilised ligand", "conditions": "0.5 µM", "endpoint": "remaining binding", "result": "99%"}
{"Compound": "CC(=O)ON=C1C=CC(=C(C#N)c2ccccc2)C=C1", "target": "Aurora kinase B (AURKB, Homo sapiens, UniProt Q96GD4)", "assay": "enzyme activity, inhibitor, ADP detection", "conditions": "20 µM", "endpoint": "activity vs control", "result": "75%"}
{"Compound": "Cc1cc(O)c(-c2ccc([C@@H](C)CN(C)C)cc2)c2c1[nH]c(=O)c1sccc12", "target": "Interleukin-1 receptor-associated kinase-like 2 (IRAK2, Homo sapiens, UniProt O43187)", "assay": "cell-free assay, inhibitor", "conditions": "0.1 µM, lysate", "endpoint": "inhibition", "result": "13.1%"}
{"Compound": "CCN1/C(=C/C(C)=O)Sc2ccc(F)cc21", "target": "5-hydroxytryptamine receptor 2A (HTR2A, Homo sapiens, UniProt P28223)", "assay": "ligand displacement, radioligand", "conditions": "10 µM", "endpoint": "inhibition", "result": "0.75%"}
{"Compound": "C1=C/COCc2cc(ccc2OCCN2CCCC2)Nc2nccc(n2)-c2cccc(c2)COC/1", "target": "Cytoplasmic tyrosine-protein kinase BMX (BMX, Homo sapiens, UniProt P51813)", "assay": "binding", "conditions": "0.1 µM", "endpoint": "remaining binding", "result": "95%"}
{"Compound": "C[C@]1(O)CCCN(c2nc(Nc3ccc(S(=O)(=O)N[C@H]4CC[C@H](CN5CCN(c6ccc(C7CCC(=O)NC7=O)cc6F)CC5)CC4)cc3Cl)ncc2C(F)(F)F)C1 (stereo partly shown)", "target": "TAOK3", "assay": "binding, competition with immobilised ligand", "conditions": "1 µM", "endpoint": "remaining binding", "result": "82%"}
{"Compound": "Cc1ccc(CN2CCN(C(=O)/C=C/c3ccc(O)cc3O)CC2)cc1", "target": "PPO3", "assay": "binding, SPR", "endpoint": "kon", "result": "298 M⁻¹ s⁻¹"}
{"Compound": "COc1ccc2oc(-c3ccc4nc(N)oc4c3)c/c(=N\\c3ccccc3NC(=O)CCN)c2c1", "target": "Serine/threonine-protein kinase WNK1 (WNK1, Homo sapiens, UniProt Q9H4A3)", "assay": "binding", "conditions": "1 µM", "endpoint": "remaining binding", "result": "114%"}
{"Compound": "NC/C(=C\\F)COc1cccc(Cn2c(=S)[nH]c(=O)c3[nH]cnc32)c1", "target": "Sigma non-opioid intracellular receptor 1 (SIGMAR1, Homo sapiens, UniProt Q99720)", "assay": "ligand displacement, radioligand", "conditions": "10 µM", "endpoint": "inhibition", "result": "< 50%"}
{"Compound": "Cc1cc(S(=O)(=O)N[C@H]2CC[C@H](CN3CCN(c4ccc(C5CCC(=O)NC5=O)cc4F)CC3)CC2)ccc1Nc1ncc(C(F)(F)F)c(N2CCC[C@](C)(O)C2)n1 (stereo partly shown)", "target": "TAOK3", "assay": "binding, competition with immobilised ligand", "conditions": "1 µM", "endpoint": "remaining binding", "result": "54%"}
{"Compound": "O=C(CCc1cccc(O)c1)N1CCN(Cc2ccc(F)cc2)CC1", "target": "PPO3", "assay": "binding, SPR", "endpoint": "kon", "result": "153 M⁻¹ s⁻¹"}
